CHOP UPR activ – activators of apoptotic CHOP UPR arm, primary screen, cell-based, CHO-CHOP luciferase reporter, luminescence, uHTS | activation, % at 10 µM | 330,000 compounds, 0.34% hits | UPR activation; percent of tunicamycin response over DMSO baseline | AID 449763, 2010;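 active means at 10 µM dose, activation of 40% or more, normalized to positive control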;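 further: 100% = tunicamycin at 10 µg/mL and 0% = DMSO alone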
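System: CHO-CHOP luciferase reporter cell line; amount: 500 cells/well; buffer or medium: F12 medium containing 10% fetal bovine serum; incubation: 6 h compound exposure at 37 °C after overnight seeding; measured by: luciferase luminescence after 10 min with Steady-Glo reagent; evaluation: % reporter activation, DMSO baseline versus tunicamycin full activation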
UPR XBP1 act – activators of adaptive XBP1 UPR arm, primary screen, cell-based, CHO-XBP1 luciferase reporter, luminescence, uHTS | IRE1-XBP1 UPR activation; percent of tunicamycin response, DMSO as zero | activation, % at 20 µM | 330,000 compounds, 0.33% hits | AID 463104, 2010;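 active means versus positive control, 20 µM dose yields 30% or more activation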;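 further: 100% = tunicamycin at 10 µg/mL and 0% = DMSO only wells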
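assay system = CHO-XBP1 luciferase reporter cells | amount = 1000 cells/well | buffer or medium = F12 plus 10% FBS | compound dosing = single point, 20 µM final compound, 1% DMSO | incubation = 16-18 h cell attachment at 37 °C, then 6 h compound exposure | detection = Steady-Glo luminescence read | controls = tunicamycin 10 µg/mL and vehicle-only wells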
FXN GAA850 act – FXN promoter activators, primary screen, cell-based, luciferase luminescence, HEK293 lucGAA850; HEK293 lucGAA850 FXN promoter luciferase reporter, 24 h; percent of 10 µM SAHA response; activation, % at 6 µM; 360,000 compounds, 0.56% hits; AID 540364, 2011;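 active means activation above the average of all compounds screened plus 3 SD, cutoff fixed separately per campaign, cut at about 7.5% in these data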;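 further: 0% = DMSO wells and 100% = 10 µM SAHA wells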
CHOP inh – inhibitors of CHOP promoter induction, primary screen, cell-based, unfolded protein response, luciferase reporter; CHO-K1 CHOP-promoter luciferase, tunicamycin-induced, 15-18 h; inhibition, % at 10 µM; 220,000 compounds, 3.8% hits;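 active means compounds that reduced the stress-induced luciferase reporter signal by more than about 70% of percent inhibition, limit read from the data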;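 further: 0% = tunicamycin plus vehicle and 100% = wells without tunicamycin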
CHOP confirm – retest of CHOP induction inhibitors, confirmation, cell-based; CHO-CHOP promoter luciferase reporter, tunicamycin-induced, luminescence; shares compounds with CHOP inh; 2,100 compounds, 45% hits; inhibition, % at 10 µM;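 active means mean of three repeat readings of reporter signal inhibition above a set limit, cut at about 70% in these data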;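 further: 0% = tunicamycin plus vehicle and 100% = wells lacking tunicamycin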
Active calls of the source: *. This is one part of a sample in which hits are shown more often than they occur.

Results for O=C(Nc1ccc(F)c(Cl)c1)Nc1csc2ccccc12 ?
CHOP UPR activ: 13; UPR XBP1 act: -2; FXN GAA850 act: -1; CHOP inh: 99*; CHOP confirm: 26

What do the screens show for `CCCCNC(=O)C1(C)CCN1C(=O)c1sccc1C` (configuration not stated)?
FXN GAA850 act: -1

How did CCOc1ccc(-n2c(SCC(=O)Nc3ccc(Br)cc3)nc3n[nH]c(C)c3c2=N)cc1 do in these assays?
CHOP UPR activ: 12; UPR XBP1 act: -1; FXN GAA850 act: 2; CHOP inh: 103*; CHOP confirm: 108*

Results for CCC1(c2ccc(F)cc2)NC(=O)N(CC(=O)Nc2ccc3c(c2)OCCO3)C1=O (configuration not stated) ?
CHOP UPR activ: 1; UPR XBP1 act: 0; FXN GAA850 act: 0

What do the screens show for `CC1CN(C(=O)COC(=O)/C=C/c2ccccc2)CC(C)O1` (configuration not stated)?
FXN GAA850 act: 0

How did Cc1ccc(N2C(=O)N3[C@H](c4ccc(Br)cc4)[C@@H]4C(=O)N(C(C)(C)C)C(=O)[C@@H]4[C@]3(C)C2=O)cc1 do in these assays?
CHOP UPR activ: -3; UPR XBP1 act: -2; FXN GAA850 act: 6

Results for CCN(CC)c1ccc(NC2=C(Cl)C(=O)c3ccccc3C2=O)cc1 ?
FXN GAA850 act: 2; CHOP inh: 107*; CHOP confirm: -11

Results for O=C1NN=C(c2ccc(Cl)cc2)CC1c1cccc(Cl)c1 (configuration not stated) ?
CHOP UPR activ: -3; UPR XBP1 act: -3; FXN GAA850 act: 0; CHOP inh: 102*; CHOP confirm: 44

Results for CCn1c(C)nc2cc(-c3nc4n(n3)Cc3ccccc3-4)ccc21 ?
CHOP UPR activ: -12; UPR XBP1 act: -15; FXN GAA850 act: -15; CHOP confirm: 138*

What do the screens show for `COc1cc(CNC(=O)Nc2nnc([C@H]3C[C@H](O)[C@@H](CO)O3)s2)cc(OC)c1OC`?
FXN GAA850 act: 0

How did Cn1ncc(S(=O)(=O)Cc2ccccc2)c(Cl)c1=O do in these assays?
CHOP UPR activ: -7; UPR XBP1 act: -4; FXN GAA850 act: 1; CHOP inh: 102*; CHOP confirm: -3

How did COc1ccc(CN2C[C@@H](CO)O[C@@H](n3cnc4c(NCCN(C)C)ncnc43)C2)cc1 do in these assays?
FXN GAA850 act: 1

How did CN1OC[C@@H]2CN(S(=O)(=O)c3cccc(C(F)(F)F)c3)[C@H](c3ccc(-c4cccnc4)cc3)C[C@@H]21 do in these assays?
FXN GAA850 act: -3

Results for Cc1cccc(-c2onc3ccc(C4(C)OCCO4)cc23)c1 ?
CHOP UPR activ: 3; UPR XBP1 act: -1; FXN GAA850 act: 0; CHOP inh: 106*; CHOP confirm: 32

How did O=C(O)c1cccc(COc2ccc(CO)cc2Cl)c1 do in these assays?
CHOP UPR activ: -11; UPR XBP1 act: -10; FXN GAA850 act: -5; CHOP inh: 97*; CHOP confirm: 121*

What do the screens show for `Cc1ccc(NC(=O)Cn2c(O)c(N=NC(N)=O)c3ccccc32)cc1`?
CHOP UPR activ: 0; UPR XBP1 act: 3; FXN GAA850 act: 0; CHOP inh: 2

How did Cc1ccc(NC(=O)c2nc[nH]c2C(=O)N[C@@H](C)C(=O)OC(C)(C)C)cc1 do in these assays?
CHOP UPR activ: -1; UPR XBP1 act: -2; FXN GAA850 act: -1; CHOP inh: 97*; CHOP confirm: 78*

How did CCOc1ccc(NC2=C(Cl)C(=O)N(Cc3ccccc3)C2=O)cc1 do in these assays?
CHOP UPR activ: 0; UPR XBP1 act: -1; FXN GAA850 act: -2; CHOP inh: 105*; CHOP confirm: 22

What do the screens show for `O=C(Nc1nnc(CC2=CCCCC2)s1)Nc1ccccc1F`?
CHOP UPR activ: 5; UPR XBP1 act: 7; CHOP inh: 98*; CHOP confirm: 6

What do the screens show for `c1ccc2sc(N3CCOCC3)nc2c1`?
CHOP UPR activ: 1; UPR XBP1 act: -1; FXN GAA850 act: 4; CHOP inh: 15
